Measurements reported in ChEMBL document CHEMBL4393722, “Development of the "hidden" multifunctional agents for Alzheimer's disease” (Eur J Med Chem, 2019).
Blank lines part the entries; values can stand above or below the molecule they belong to. The source made the active and inactive calls. The rule behind the calls is not given here.

How the values were obtained:
[1] = target: Amyloid-beta precursor protein (Homo sapiens) (UniProt P05067); experiment: Inhibition of HFIP-pretreated amyloid beta (1 to 42) (unknown origin) self-aggregation at 20 uM after 72 hrs by uranyl acetate staining based transmission electron microscopy
Amyloid-beta precursor protein (Homo sapiens), sequence (P05067 whole entry): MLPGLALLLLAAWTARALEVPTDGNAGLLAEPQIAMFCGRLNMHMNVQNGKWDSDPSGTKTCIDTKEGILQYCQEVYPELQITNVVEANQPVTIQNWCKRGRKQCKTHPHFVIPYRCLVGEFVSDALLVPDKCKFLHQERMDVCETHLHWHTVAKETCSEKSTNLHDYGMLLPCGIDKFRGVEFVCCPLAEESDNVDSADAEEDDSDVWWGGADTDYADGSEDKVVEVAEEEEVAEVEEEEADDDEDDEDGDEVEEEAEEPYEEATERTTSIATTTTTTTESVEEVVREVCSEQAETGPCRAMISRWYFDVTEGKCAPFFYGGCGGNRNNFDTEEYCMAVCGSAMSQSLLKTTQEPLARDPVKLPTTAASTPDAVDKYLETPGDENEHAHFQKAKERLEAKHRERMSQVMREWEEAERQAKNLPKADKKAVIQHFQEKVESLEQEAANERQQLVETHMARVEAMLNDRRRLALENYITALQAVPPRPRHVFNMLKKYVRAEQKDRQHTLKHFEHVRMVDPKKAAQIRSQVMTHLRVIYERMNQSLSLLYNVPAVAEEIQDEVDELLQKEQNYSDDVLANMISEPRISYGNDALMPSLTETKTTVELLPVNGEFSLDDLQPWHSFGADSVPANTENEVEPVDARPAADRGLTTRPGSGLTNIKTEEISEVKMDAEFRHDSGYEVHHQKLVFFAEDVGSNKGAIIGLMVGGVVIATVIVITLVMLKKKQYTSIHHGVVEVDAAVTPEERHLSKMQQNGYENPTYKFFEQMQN
In short: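 Aβ1-42 was incubated alone or with compound for 72 h at 37 °C. Fibril formation was then examined by transmission electron microscopy, with curcumin as positive control.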

[2] = Metal chelating activity assessed as compound-Fe2+ complex formation at 25 uM incubated for 5 mins in presence of 25 uM FeSO4 by UV-visible spectrophotometry
[3] = Metal chelating activity assessed as compound-Cu2+ complex formation by measuring decrease in absorption with spectral shift to red end at 25 uM incubated for 5 mins in presence of 25 uM CuCl2 by UV-visible spectrophotometry
[4] = Metal chelating activity assessed as compound-Zn2+ complex formation at 25 uM incubated for 5 mins in presence of 25 uM ZnCl2 by UV-visible spectrophotometry
Mus musculus = species: Mus musculus; experiment: Cognition enhancement in scopolamine-induced amnesia mouse model by Morris water maze test; format: functional, organism-based
hERG (KCNH2) = hERG (KCNH2) (Homo sapiens, UniProt Q12809); experiment: Inhibition of human ERG expressed in CHO cells at 0.1 uM incubated for 1 min at -80 mV holding potential by manual patch clamp assay relative to control; format: cell-based; conditions: CHO cells expressing human ERG
hERG (KCNH2), sequence (Q12809 whole entry): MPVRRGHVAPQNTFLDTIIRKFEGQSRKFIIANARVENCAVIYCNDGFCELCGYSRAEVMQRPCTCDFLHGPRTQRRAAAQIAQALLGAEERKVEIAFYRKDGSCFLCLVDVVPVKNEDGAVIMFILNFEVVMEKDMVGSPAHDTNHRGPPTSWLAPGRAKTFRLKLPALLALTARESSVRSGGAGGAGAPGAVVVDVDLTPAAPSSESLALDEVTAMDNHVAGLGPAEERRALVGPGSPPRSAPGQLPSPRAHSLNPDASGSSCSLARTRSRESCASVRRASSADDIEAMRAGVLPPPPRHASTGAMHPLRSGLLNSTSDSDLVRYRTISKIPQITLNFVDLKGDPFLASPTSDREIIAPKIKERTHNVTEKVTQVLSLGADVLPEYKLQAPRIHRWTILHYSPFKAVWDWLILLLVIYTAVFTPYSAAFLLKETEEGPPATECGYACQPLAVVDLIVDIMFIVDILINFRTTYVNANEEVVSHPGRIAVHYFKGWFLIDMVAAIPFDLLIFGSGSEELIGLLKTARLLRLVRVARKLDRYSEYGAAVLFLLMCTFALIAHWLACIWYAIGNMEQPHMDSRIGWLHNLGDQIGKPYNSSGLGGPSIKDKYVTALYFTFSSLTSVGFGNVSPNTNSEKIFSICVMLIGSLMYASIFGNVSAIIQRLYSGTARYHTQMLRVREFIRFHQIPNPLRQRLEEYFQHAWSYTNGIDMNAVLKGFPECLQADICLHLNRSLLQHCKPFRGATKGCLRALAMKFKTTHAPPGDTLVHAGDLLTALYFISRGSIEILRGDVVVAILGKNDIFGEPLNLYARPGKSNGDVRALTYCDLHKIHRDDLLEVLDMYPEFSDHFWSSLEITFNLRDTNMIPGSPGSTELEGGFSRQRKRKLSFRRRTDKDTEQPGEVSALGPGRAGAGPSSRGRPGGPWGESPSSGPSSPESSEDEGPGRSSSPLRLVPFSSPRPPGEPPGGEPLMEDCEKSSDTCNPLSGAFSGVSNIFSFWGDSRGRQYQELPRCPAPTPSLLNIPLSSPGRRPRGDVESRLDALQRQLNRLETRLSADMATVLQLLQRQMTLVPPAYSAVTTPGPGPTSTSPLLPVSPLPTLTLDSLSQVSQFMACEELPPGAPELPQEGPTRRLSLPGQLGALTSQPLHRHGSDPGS

inhibition [1]: Active
SMILES: COc1cc(/C=C/C(=O)CC(=O)/C=C/c2ccc(O)c(OC)c2)ccc1O

Activity [2]: Active
Activity [3]: Active
Activity [4]: Active
SMILES: Oc1c(I)cc(Cl)c2cccnc12
Activity (Mus musculus): inactive

SMILES: COc1cc(N)c(Cl)cc1C(=O)N[C@H]1CCN(CCCOc2ccc(F)cc2)C[C@H]1OC [REL-CISAPRIDE]
inhibition at 1 min, 0.1 µM (hERG (KCNH2)): 89%
